Screens as filed in PubChem BioAssay.
dFosB act-1 = mouse delta FosB homodimer activation; P13346; purified delta FosB, TAMRA-CDK5 oligo fluorescence polarization; percent of positive-control signal above neutral wells; activation, % at 25 µM; actives 0.99% (n = 340,000); AID 493131;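 active = mean activation above about 17%, with every replicate also reaching it, limit read from the data, passing the limit was not always enough; inconclusive = only one of the two conditions met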
SR-BI uptake up = enhances SR-BI lipid uptake from DiI-HDL; CHO ldlA[mSR-BI] cells, DiI-HDL uptake fluorescence, 3 h; 100 = double the neutral-control signal; activation, % at 12.5 µM; actives 0.096% (n = 320,000);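 active = mean replicate activation of at least 60% and every replicate at or above 60%; inconclusive = mean or all-replicate condition met, but not both; inactive = mean below 60% and not all replicates reaching 60%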
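system = CHO ldlA[mSR-BI] cells, LDL receptor-null, SR-BI overexpressing | medium = Ham's F12 with 0.5% BSA, HEPES 25 mM, pH 7.4 | probe or stimulus = DiI-HDL 10 µg/mL | compound dosing = single-point compound dose | incubation = compound exposure 3 h, 37 °C | technique = DiI fluorescence, bottom read | read-out = cell-associated DiI fluorescence as measure of HDL uptake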
RAD54 inh = RAD54 (human) branch migration inhibition; Q92698; RAD54 Holliday junction branch migration, FAM/BHQ fluorescence; inhibition, % at 10.4 µM; actives 0.14% (n = 360,000); AID 602329;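 active = mean normalized replicate activity at least 40 and at least half of replicates scoring 40 or more; inconclusive = only one of the two criteria met; inactive = mean below 40 and under half of replicates reaching 40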;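 also: inhibitors cause a drop in the FAM fluorescence signal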
SR-BI HDL uptake = blocks mouse SR-BI lipid uptake from DiI-HDL; actives 0.96% (n = 320,000); Q61009; inhibition, % at 12.5 µM; ldlA[mSR-BI] CHO cells, DiI-HDL uptake fluorescence, 3 h;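 active = mean replicate inhibition of at least 70% and a set share of replicates each scoring 70 or more; inconclusive = meets just one of the two criteria; inactive = fails both criteria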
Target sequence (Q61009 whole entry, looked up): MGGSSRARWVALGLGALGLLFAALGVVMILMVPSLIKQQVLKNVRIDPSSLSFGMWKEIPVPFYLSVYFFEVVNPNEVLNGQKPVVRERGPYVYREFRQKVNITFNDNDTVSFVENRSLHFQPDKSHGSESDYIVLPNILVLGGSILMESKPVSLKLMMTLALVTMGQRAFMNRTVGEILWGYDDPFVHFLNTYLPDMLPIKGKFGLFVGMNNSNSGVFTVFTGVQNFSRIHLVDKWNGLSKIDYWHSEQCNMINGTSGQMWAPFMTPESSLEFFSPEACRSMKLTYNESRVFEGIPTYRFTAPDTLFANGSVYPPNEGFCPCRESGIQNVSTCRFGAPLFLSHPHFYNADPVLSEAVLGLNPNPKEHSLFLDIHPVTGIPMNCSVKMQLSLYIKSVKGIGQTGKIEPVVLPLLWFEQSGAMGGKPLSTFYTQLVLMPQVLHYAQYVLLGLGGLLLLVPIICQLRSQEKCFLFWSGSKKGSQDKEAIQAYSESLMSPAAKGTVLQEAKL
S100A4 MyoIIA = blocks human S100A4 binding to myosin IIA peptide | S100A4/TAMRA-MyoIIA peptide fluorescence polarization | inhibition, % at 10.7 µM | actives 0.14% (n = 360,000);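 active = mean inhibition of at least 70% across replicates, with every replicate also reaching that level; inconclusive = mean inhibition reaches 70% but some replicates fall short; inactive = mean inhibition below 70%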
Target sequence (P26447 whole entry, looked up): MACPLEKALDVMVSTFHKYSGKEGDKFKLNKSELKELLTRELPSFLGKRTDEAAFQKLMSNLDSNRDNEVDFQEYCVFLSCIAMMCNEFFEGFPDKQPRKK
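Material: human S100A4 monomer with TAMRA-labelled myosin IIA peptide; buffer or medium: HEPES pH 7.2 with CaCl2, KCl, NaCl, DTT, Triton; compound dosing: one concentration per compound; schedule: 5 min incubation before reading; benchmarks: neutral control DMSO, positive control TFP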
PvdQ acylase = P. aeruginosa PvdQ acylase inhibition; inhibition, % at 10 µM; actives 0.063% (n = 340,000); purified PvdQ acylase, fluorescence plate reader; AID 488965; in the data active = inhibition above about 30%, passing the limit was not always enough; inconclusive = no clear call, values can overlap the other calls
dFosB act-2 = enhances mouse delta FosB homodimer binding to DNA; shares compounds with dFosB act-1; activation, % at 24.9 µM; 2,400 tested, under 10 active; purified delta FosB, TAMRA-CDK5 oligo fluorescence polarization; normalised: neutral wells 0, positive control 100;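 active = highest replicate activation at or above 34% and every replicate reaching that threshold; inconclusive = meets only one of the two criteria; inactive = meets neither criterion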;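 also: higher polarization means more probe DNA bound by delta FosB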
Hits are given with their value; – = inactive; ? = inconclusive; · = no result given. Most compounds without a hit are left out; they make up all but 1.6% or so of the library.

SMILES	dFosB act-1	SR-BI uptake up	RAD54 inh	SR-BI HDL uptake	S100A4 MyoIIA	PvdQ acylase	dFosB act-2
CC(C)CC#Cc1ccc2c(c1)O[C@@H](CN(C)C(=O)CN(C)C)[C@H](C)CN([C@H](C)CO)S2(=O)=O	·	·	–	·	–	·	·
COc1ccc(N(C(=O)c2snc(C(N)=O)c2N)C(C(=O)NC2CCCC2)c2cc(OC)ccc2OC)c(OC)c1 (stereo unspecified)	–	–	–	–	–	–	·
Cc1cc2ccccc2n2c(SCC(=O)Nc3ccc(S(=O)(=O)N4CCCCC4)cc3)nnc12	–	–	·	–	·	–	·
CCCCC(=O)Nc1nnc(S(=O)(=O)N(CC)c2ccccc2)s1	18	–	–	–	–	–	–
O=C(CN1CCN(c2cccc(C(F)(F)F)c2)CC1)Nc1ccc2c(c1)OCCCO2	·	·	–	·	–	·	·
CC(C)NC(=O)N(C)C[C@@H]1OCCCC[C@@H](C)Oc2ccc(NS(=O)(=O)c3ccc(F)cc3)cc2C(=O)N([C@@H](C)CO)C[C@H]1C	·	·	–	·	–	·	·
CN1CCc2cc3c(c4c2[C@H]1[C@H](O)c1ccccc1-4)OCO3	31.6	–	98.6	–	–	–	–
O=C(C[C@@H]1C=C[C@@H](NC(=O)c2ccncc2)[C@H](CO)O1)NCCc1ccncc1	·	·	–	·	–	·	·
O=C(CSc1nnc(NC(=O)C2CC2)s1)Nc1ccccc1	24.6	–	–	–	–	–	–
Cc1ccc(NC(=O)Cn2nc(C)c([N+](=O)[O-])c2C)cc1Cl	27.8	–	·	–	–	–	–
COc1cccc(N2CCN(C(=O)CN3C(=O)NC4(CCCC4)C3=O)CC2)c1	–	–	–	–	–	–	·
COc1ccc(Cn2c(C)c(C)c(C#N)c2NC(=O)Nc2cccc(C)c2)cc1	63	–	–	–	·	–	–
O=C(C[C@H]1CC[C@@H]2[C@H](COC[C@@H](O)CN2S(=O)(=O)c2ccc(Cl)cc2)O1)N[C@@H]1CCN(Cc2ccccc2)C1	·	·	–	·	–	·	·
Cc1ccc(-n2nnc3c(=O)n(CC(=O)NCc4ccccc4)cnc32)cc1	27	–	–	–	–	–	–
CC(=O)Nc1ccc(NC(=O)Cc2sc(-c3cccnc3)nc2-c2ccc(C)cc2)cc1	30	–	–	–	–	–	–
COC(=O)c1ccc(/C=N/Nc2nc3ccccc3[nH]2)cc1	–	–	·	–	–	–	·
O=C(C[C@@H]1CC[C@H]2[C@@H](COC[C@@H](O)CN2C(=O)Nc2cccc(Cl)c2)O1)N1CCCCC1	·	·	–	·	–	·	·
COc1ccc(C(C)=NNC(=O)c2cccc(S(=O)(=O)N3CCCC3)c2)cc1	–	–	–	–	–	–	·
COc1ccccc1NS(=O)(=O)c1cccc(C(=O)N/N=C/c2ccc(NC(C)=O)cc2)c1	29	·	·	·	–	–	–
CC(=O)N(C)C[C@H]1Oc2cc(C#Cc3ccccc3F)ccc2S(=O)(=O)N([C@H](C)CO)C[C@H]1C	·	·	–	·	–	·	·
O=C(CSc1nnc(NC(=O)C2CC2)s1)Nc1ccc(F)cc1	–	–	–	–	·	–	·
CC(C)(C)C1CCc2c(sc(NC(=O)c3ccncc3)c2C(N)=O)C1 (stereo unspecified)	34	–	–	–	–	–	–
Cc1ccc(Sc2ncccc2C(=O)O)cc1C	–	–	·	–	–	–	·
COc1ccc(/C=N\NC(=O)c2cc(OCC(F)(F)F)ccc2OCC(F)(F)F)cc1	18.2	–	·	–	·	–	–
C[C@@H](NC(=O)Cn1cnc2c(NCc3ccccc3)ncnc21)c1cccc2ccccc12	38	–	–	–	–	–	–
SMILES	dFosB act-1	SR-BI uptake up	RAD54 inh	SR-BI HDL uptake	S100A4 MyoIIA	PvdQ acylase	dFosB act-2
Clc1cc(Cl)cc(Nc2ncnc(-n3cccc3)n2)c1	30	–	–	–	–	–	–
COc1ccc(NC(=O)Nc2ccc3c(c2)C(=O)N([C@H](C)CO)C[C@@H](C)[C@H](CN(C)C(=O)C2CCCCC2)OCCCC[C@H](C)O3)cc1	·	·	–	·	–	·	·
Clc1ccc(-c2nnc(NCc3ccccc3)c3ccccc23)cc1	18	–	–	–	·	–	–
COc1cc(-c2nc(-c3ccc(NC(=O)c4ccc5c(c4)OCO5)cc3)no2)cc(OC)c1OC	43	–	–	–	·	–	–
CNC[C@H]1Oc2c(NS(=O)(=O)c3cn(C)cn3)cccc2C(=O)N([C@H](C)CO)C[C@@H]1C	·	·	–	·	–	·	·
C[C@@H]1CCCCO[C@@H](CN(C)Cc2ccc(Cl)c(Cl)c2)[C@H](C)CN([C@@H](C)CO)C(=O)c2cc(NC(=O)C3CCCCC3)ccc2O1	·	·	–	·	–	·	·
C[C@@H]1CN([C@@H](C)CO)C(=O)c2cc(C#CC3(O)CCCC3)cnc2O[C@@H]1CN(C)C	·	·	–	·	–	·	·
Cc1ccc(-c2cc(C(=O)Nc3ccc(S(=O)(=O)Nc4ncccn4)cc3)[nH]n2)c(O)c1C	–	·	–	·	–	–	·
CC(=O)Nc1cc(-c2ccc(N3CCN(C)CC3)cc2)cn2c(-c3ccc(F)c(Cl)c3)cnc12	·	·	–	·	–	·	·
COc1cc2c(cc1NC(=O)Nc1ccc(C)cc1)oc1ccccc12	–	–	–	–	·	–	·
C[C@@H]1CN([C@@H](C)CO)S(=O)(=O)c2ccc(C3=CCCCC3)cc2O[C@@H]1CN(C)Cc1cncnc1	·	·	–	·	–	·	·
Cc1ccc(C(=O)OCC(=O)Nc2ccc(N(C)C)cc2)cc1NC(=O)c1ccco1	–	–	–	–	·	–	·
CCOC(=O)c1cnc2c(Cl)c(Cl)ccc2c1NCCN1CCOCC1	–	–	–	–	–	–	·
COc1ccc(-c2nnc(SCc3nc4ccccc4c(=O)[nH]3)o2)cc1	19	·	–	·	–	–	–
C[C@H]1CN([C@@H](C)CO)S(=O)(=O)c2ccc(C3=CCCCC3)cc2O[C@H]1CN(C)C(=O)CN(C)C	·	·	–	·	–	·	·
NCCCCc1ccc2ccc3cccc4ccc1c2c34	31.9	–	–	–	–	–	–
COc1ccc(Nc2nc(N3CCN(S(C)(=O)=O)CC3)nc3ccccc23)c(OC)c1	–	–	–	–	–	–	·
CCOc1cc(C(=O)Nc2ccc3c4c(cccc24)C(=O)N3CC)cc(OCC)c1OCC	24	–	–	–	–	–	–
COc1ccc(C2NC(C(=O)O)Cc3c2[nH]c2ccccc32)cc1CN1CCN(c2ccc(F)cc2)CC1 (stereo unspecified)	–	–	–	–	–	–	·
O=C(Nc1ccc(CN2CCOCC2)cc1)c1ccc(-c2cccc([N+](=O)[O-])c2)o1	17	–	–	72	–	–	–
CCOC(=O)c1sc(NC(=O)Nc2ccc(Cl)cc2)cc1C	24.1	–	–	75.7	·	–	–
C=CCOc1ccc(CN(C)CC(O)COc2cccc3ccccc23)cc1 (stereo unspecified)	19.2	–	–	–	–	–	–
CNc1nc(Nc2ccc(C(C)=O)cc2)nc(OC(C(F)(F)F)C(F)(F)F)n1	44	–	–	–	·	–	–
